Measured values as given in ChEMBL document CHEMBL1921750 (J Med Chem, 2011).
Calls of active or inactive are those of the source. The calls are words filed in the database; no cut-off is given here.

What was measured:
Cannabinoid receptor 1 [1] = molecular target: T1, Cannabinoid receptor 1 (Homo sapiens, UniProt P21554); experiment: Displacement of [3H]CP55940 from human CB1 receptor expressed in human HEK293 cells; type: cell-based
Cannabinoid receptor 2 = Cannabinoid receptor 2 (Homo sapiens, UniProt P34972); experiment: Displacement of [3H]CP55940 from human CB2 receptor expressed in human HEK293 cells; type: cell-based
Cannabinoid receptor 2, sequence (P34972 whole entry): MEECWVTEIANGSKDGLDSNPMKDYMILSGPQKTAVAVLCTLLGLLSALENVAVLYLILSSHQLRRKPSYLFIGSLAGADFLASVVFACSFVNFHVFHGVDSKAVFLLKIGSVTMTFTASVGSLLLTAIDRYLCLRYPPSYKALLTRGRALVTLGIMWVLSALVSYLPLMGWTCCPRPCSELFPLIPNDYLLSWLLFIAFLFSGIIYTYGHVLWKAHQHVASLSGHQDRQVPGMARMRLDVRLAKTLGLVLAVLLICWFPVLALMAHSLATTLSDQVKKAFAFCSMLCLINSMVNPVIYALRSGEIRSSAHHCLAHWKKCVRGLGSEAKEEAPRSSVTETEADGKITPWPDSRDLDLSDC
In short: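 Membranes from HEK-293 cells stably expressing human CB1 or CB2. Compounds displacing >50% at 10 μM got curves at 1–1000 nM. Ki from IC50 via Cheng–Prusoff. Three experiments in duplicate. SI = Ki CB2/Ki CB1.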

Homo sapiens = species on record: Homo sapiens; experiment: Selectivity index, ratio of Ki for human CB2 receptor to Ki for human CB1 receptor
In short: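 Membranes from HEK-293 cells stably expressing human CB1 or CB2. […] Preliminary screen at 5, 10, 25 μM. Compounds displacing >50% at 10 μM got curves at 1–1000 nM. Ki from IC50 via Cheng–Prusoff. Three experiments in duplicate. SI = Ki CB2/Ki CB1.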

Cannabinoid receptor 1 [2] = molecular target: Cannabinoid receptor 1 (Mus musculus, UniProt P47746); experiment: Agonist activity at MF1 mouse brain CB1 receptor assessed as induction of [35S]GTPgammaS binding after 60 mins by liquid scintillation counting; type: functional, tissue-based
Cannabinoid receptor 1 (Mus musculus, UniProt P47746), sequence (P47746 whole entry): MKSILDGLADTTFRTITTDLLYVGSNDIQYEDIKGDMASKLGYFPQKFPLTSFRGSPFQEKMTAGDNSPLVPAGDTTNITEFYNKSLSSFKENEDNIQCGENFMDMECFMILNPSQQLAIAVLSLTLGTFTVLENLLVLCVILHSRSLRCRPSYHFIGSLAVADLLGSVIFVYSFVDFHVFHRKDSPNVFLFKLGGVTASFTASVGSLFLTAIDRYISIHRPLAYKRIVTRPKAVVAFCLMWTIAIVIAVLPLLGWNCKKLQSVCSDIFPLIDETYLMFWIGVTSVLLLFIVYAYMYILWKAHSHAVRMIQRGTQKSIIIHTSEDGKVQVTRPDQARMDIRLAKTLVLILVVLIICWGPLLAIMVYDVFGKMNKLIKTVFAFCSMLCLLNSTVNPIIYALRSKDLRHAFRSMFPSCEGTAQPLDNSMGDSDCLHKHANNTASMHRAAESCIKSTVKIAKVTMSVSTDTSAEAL
In short: (§1)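 [35S]GTPγS binding in buffer of 50 mM Tris-HCl, 50 mM Tris-base, 5 mM MgCl2, 1 mM EDTA, 100 mM NaCl, 1 mM DTT, 0.1% BSA with 0.1 nM [35S]GTPγS and 30 μM GDP. Mouse whole brain membranes (5 μg/well) were preincubated 30 min at 30 °C with adenosine deaminase. CHO-hCB1 membranes were used at 50 μg/well. Test range 1 nM–10 μM. Incubation 60 min at 30 °C, filtration, scintillation counting. Nonspecific binding taken with 30 μM GTPγS. Net stimulation = agonist minus basal. EC50/Emax by sigmoid nonlinear regression.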

[3] = molecular target: Cannabinoid receptor 1 (Mus musculus) (UniProt P47746); experiment: Agonist activity at MF1 mouse brain CB1 receptor assessed as induction of [35S]GTPgammaS binding after 60 mins by liquid scintillation counting relative to cannabinoid receptor agonist CP55940; type: functional, tissue-based; in short: as §1
Cannabinoid receptor 1 (Mus musculus), sequence (P47746 whole entry): as above

[4] = molecular target: Cannabinoid receptor 1 (Mus musculus) (UniProt P47746); experiment: Antagonist activity at MF1 mouse brain CB1 receptor assessed as inhibition of CP55940-induced [35S]GTPgammaS binding at 1 uM after 60 mins by liquid scintillation counting; type: functional
In short: (§2)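 Same [35S]GTPγS assay on mouse whole brain membranes (5 μg/well, adenosine deaminase-preincubated). 0.1 nM [35S]GTPγS, 30 μM GDP. Single concentration of test compound, 1 μM or 100 nM, against a log concentration-response curve of CP-55940. Incubation 60 min at 30 °C. Read by filtration and liquid scintillation counting.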

Cannabinoid receptor 1 [5] = molecular target: T1, Cannabinoid receptor 1; experiment: Agonist activity at human CB1 receptor expressed in CHO cells assessed as induction of [35S]GTPgammaS binding after 60 mins by liquid scintillation counting; type: functional, cell-based; in short: as §1
Cannabinoid receptor 1 [6] = molecular target: T1, Cannabinoid receptor 1; experiment: Antagonist activity at human CB1 receptor expressed in CHO cells assessed as inhibition of CP55940-induced [35S]GTPgammaS binding after 60 mins by liquid scintillation counting; type: functional, cell-based
[7] = molecular target: Cannabinoid receptor 1 (Mus musculus) (UniProt P47746); experiment: Antagonist activity at MF1 mouse brain CB1 receptor assessed as inhibition of CP55940-induced [35S]GTPgammaS binding at 100 nM after 60 mins by liquid scintillation counting; type: functional; in short: as §2
[8] = Chemical stability of the compound in biological buffer at 2.1 mM at 30 degC after 90 mins by LC-MS/MS analysis; type: physicochemical; details: 1.5 h, 2100 µM
In short: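 DMSO solution (2.1 mM stock) diluted in GTPγS binding buffer and incubated 90 min at 30 °C. Samples taken at 60 and 90 min and analysed by LC–ESI triple-quadrupole MS (positive mode, C18, acetonitrile/0.1% formic acid gradient) for hydrolysis products.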

Plasma [9] = experiment: Metabolic stability of the compound in human plasma assessed as plasma esterase-mediated compound hydrolysis at 200 uM from 15 to 120 mins by reverse-phase LC-MS analysis; type: ADME, cell-free
In short: (§3)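 Citrated human plasma, or water as control, spiked to final 1 × 10⁻⁴ or 2 × 10⁻⁴ M. Incubated at 37 °C for 0, 15, 30, 60, 120 min, stopped with acetonitrile, centrifuged. Supernatant run by reverse-phase LC (C8, methanol/water 92/8) with UV 254 nm and positive-ion MS. Triplicates. AUC(0–120 min) compared by Student's t test.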

CYP3A4 = experiment: Metabolic stability assessed as compound remaining at 1 uM after 1 hr by LC-MS analysis in presence of human CYP3A4 and NADPH; type: ADME; details: human CYP3A4 enzyme, read-out: Stability
In short: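 Recombinant human CYP3A4 at 20 pmol/mL (0.1–0.2 mg/mL protein). Substrate final 1 μM, 0.25% organic solvent. Run with NADPH regenerating system or phosphate buffer instead. Incubated 1 h at 37 °C, stopped with acetonitrile. Percent remaining by MS.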

Plasma [10] = experiment: Metabolic stability of the compound in human plasma assessed as plasma esterase-mediated compound hydrolysis at 100 uM from 15 to 120 mins by reverse-phase LC-MS analysis; type: ADME, cell-free; in short: as §3

T1 sequence (P21554 whole entry): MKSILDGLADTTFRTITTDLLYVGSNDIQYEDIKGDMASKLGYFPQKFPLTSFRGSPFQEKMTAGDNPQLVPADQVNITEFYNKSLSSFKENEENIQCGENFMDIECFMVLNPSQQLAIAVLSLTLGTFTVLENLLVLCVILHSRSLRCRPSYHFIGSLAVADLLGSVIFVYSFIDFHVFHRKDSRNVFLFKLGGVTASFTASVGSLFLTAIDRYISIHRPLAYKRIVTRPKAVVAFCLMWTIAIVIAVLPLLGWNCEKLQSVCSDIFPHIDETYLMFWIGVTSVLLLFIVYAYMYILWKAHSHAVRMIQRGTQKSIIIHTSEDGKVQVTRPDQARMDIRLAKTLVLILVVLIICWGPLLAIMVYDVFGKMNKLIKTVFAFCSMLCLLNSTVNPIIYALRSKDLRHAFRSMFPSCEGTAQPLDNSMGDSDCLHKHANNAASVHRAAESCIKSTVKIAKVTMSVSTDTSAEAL

## CCCCCCc1ccc(OCCCCCCCC(=O)OC(CO)CO)cc1O
Cannabinoid receptor 1 [1]
  Ki: > 10000 nM
Cannabinoid receptor 2
  Ki: 7870 nM

## CCCCCCC(C)(C)c1cc(O)cc(OCCCCCCCCCCCCOC(CO)CO)c1
Cannabinoid receptor 1 [1]
  Ki: 1040 nM
Cannabinoid receptor 2
  Ki: 1670 nM

## CCCCCc1cc(O)cc(OCCCCCCCCCCOC(CO)CO)c1
Cannabinoid receptor 1 [1]
  Ki: > 10000 nM
Cannabinoid receptor 2
  Ki: > 10000 nM

## CCCCCCc1ccc(O)cc1OCCCCCCCCCCC(=O)OC(CO)CO
Cannabinoid receptor 1 [1]
  Ki: 60 nM
Cannabinoid receptor 2
  Ki: 1800 nM
Homo sapiens
  Ratio Ki: 32
Cannabinoid receptor 1 [2]
  EC50: 78.4 nM
[3]
  Emax: 11.4%
[4]
  Activity: inactive
Cannabinoid receptor 1 [5]
  Activity: inactive
Cannabinoid receptor 1 [6]
  Activity: inactive

## CCCCCc1cc(O)cc(OCCCCCCCCCCCCOC(CO)CO)c1
Cannabinoid receptor 1 [1]
  Ki: 3780 nM
Cannabinoid receptor 2
  Ki: > 10000 nM

## CCCCCCC(C)(C)c1cc(O)cc(OCCCCCCCCCCCC(=O)OC(CO)CO)c1
Cannabinoid receptor 1 [1]
  Ki: 2710 nM
Cannabinoid receptor 2
  Ki: 800 nM

## CCCCCCC(C)(C)c1cc(O)cc(OCCCCCCCCCCC(=O)OC(CO)CO)c1
Cannabinoid receptor 1 [1]
  Ki: 10 nM
Cannabinoid receptor 2
  Ki: 790 nM
Homo sapiens
  Ratio Ki: 88
Cannabinoid receptor 1 [2]
  EC50: 6.3 nM
[3]
  Emax: 14.7%
[7]
  Activity: inactive
Cannabinoid receptor 1 [5]
  Activity: inactive
Cannabinoid receptor 1 [6]
  Activity: inactive
[8]
  Stability: Stable
Plasma [9]
  Stability: Stable
CYP3A4
  remaining at 1 h, 1 µM: 24%
Plasma [10]
  Stability: Stable

## CCCCCCc1ccc(O)cc1OCCCCCCCC(=O)OC(CO)CO
Cannabinoid receptor 1 [1]
  Ki: 800 nM
Cannabinoid receptor 2
  Ki: 1800 nM

## CCCCCCc1ccc(OCCCCCCCCCCOC(CO)CO)cc1O
Cannabinoid receptor 1 [1]
  Ki: > 10000 nM
Cannabinoid receptor 2
  Ki: 2390 nM

## CCCCCCC(C)(C)c1cc(O)cc(OCCCCCCCCOC(CO)CO)c1
Cannabinoid receptor 1 [1]
  Ki: 270 nM
Cannabinoid receptor 2
  Ki: 110 nM

## CCCCCCC(C)(C)c1cc(O)cc(OCCCCCCOC(CO)CO)c1
Cannabinoid receptor 2
  Ki: 190 nM

## CCCCCCc1ccc(OCCCCCCCCCCC(=O)OC(CO)CO)cc1O
Cannabinoid receptor 1 [1]
  Ki: > 10000 nM
Cannabinoid receptor 2
  Ki: 7870 nM

## CCCCCCC(C)(C)c1cc(O)cc(OCCCCCCCC(=O)OC(CO)CO)c1
Cannabinoid receptor 1 [1]
  Ki: 1120 nM
Cannabinoid receptor 2
  Ki: 790 nM

## CCCCCc1cc(O)cc(OCCCCCCCCCCC(=O)OCC(O)CO)c1 (stereo not given)
Cannabinoid receptor 1 [1]
  Ki: > 10000 nM
Cannabinoid receptor 2
  Ki: 7910 nM

## CCCCCc1cc(O)cc(OCCCCCCOC(CO)CO)c1
Cannabinoid receptor 1 [1]
  Ki: 430 nM
Cannabinoid receptor 2
  Ki: 910 nM

## CCCCCc1cc(O)cc(OCCCCCCCCOC(CO)CO)c1
Cannabinoid receptor 1 [1]
  Ki: 1860 nM
Cannabinoid receptor 2
  Ki: 1160 nM

## CCCCCCC(C)(C)c1cc(O)cc(OCCCCCCCCCCOC(CO)CO)c1
Cannabinoid receptor 1 [1]
  Ki: 2940 nM
Cannabinoid receptor 2
  Ki: 380 nM

## CCCCCc1cc(O)cc(OCCCCCCCC(=O)OC(CO)CO)c1
Cannabinoid receptor 1 [1]
  Ki: 5600 nM
Cannabinoid receptor 2
  Ki: 7870 nM

## CCCCCCc1ccc(OCCCCCCCCCCC(=O)OCC(O)CO)cc1O (stereo not given)
Cannabinoid receptor 1 [1]
  Ki: > 10000 nM
Cannabinoid receptor 2
  Ki: 10400 nM

## CCCCC/C=C\C/C=C\C/C=C\C/C=C\CCCCOC(CO)CO
Cannabinoid receptor 1 [1]
  Ki: 20 nM
Cannabinoid receptor 2
  Ki: > 3000 nM

## CCCCCCC(C)(C)c1cc(O)cc(OCCCCCCCCCCC(=O)OCC(O)CO)c1 (stereo not given)
Cannabinoid receptor 1 [1]
  Ki: > 10000 nM
Cannabinoid receptor 2
  Ki: 310 nM

## CCCCCCc1ccc(O)cc1OCCCCCCCCCCC(=O)OCC(O)CO (stereo not given)
Cannabinoid receptor 1 [1]
  Ki: > 10000 nM
Cannabinoid receptor 2
  Ki: 4820 nM

## CCCCCc1cc(O)cc(OCCCCCCCCCCC(=O)OC(CO)CO)c1
Cannabinoid receptor 1 [1]
  Ki: 5600 nM
Cannabinoid receptor 2
  Ki: 870 nM

## CCCCCCc1ccc(OCCCCCCOC(CO)CO)cc1O
Cannabinoid receptor 1 [1]
  Ki: > 10000 nM
Cannabinoid receptor 2
  Ki: 1130 nM

## CCCCCCC(C)(C)c1ccc([C@@H]2C[C@H](O)CC[C@H]2CCCO)c(O)c1 [CP-55940]
Cannabinoid receptor 1 [2]
  EC50: 42 nM
[3]
  Emax: 104%
